In ChEMBL document CHEMBL1208768, “Synthesis, selective anti-Helicobacter pylori activity, and cytotoxicity of novel N-substituted-2-oxo-2H-1-benzopyran-3-carboxamides” (Bioorg Med Chem Lett, 2010):
Calls of active or inactive are those of the source. The rule behind the calls is not given here.

Legend:
[Candida] sake = Antifungal activity against Candida sake after 24 hrs by broth microdilution method; type: functional; conditions: Fermentozyma sake
In short: (§1)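 Candida isolates from respiratory-tract specimens, tested by NCCLS broth microdilution in Sabouraud dextrose broth. Serial compound dilutions inoculated to 10³/mL, with fungus-only and medium-only controls. Incubated 24 h at 37 °C. MIC was the lowest concentration with complete visible growth inhibition.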

Staphylococcus hominis = assay: Antibacterial activity against Staphylococcus hominis after 18 to 22 hrs by broth microdilution method; type: functional
In short: (§2)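 Clinical respiratory-tract isolates from patients, subcultured for purity and identified conventionally. Broth microdilution per NCCLS in Mueller–Hinton II broth; each plate had growth controls (bacteria, no compound) and medium-only controls. Incubation 18–22 h at 35 °C. MIC taken as the lowest concentration giving complete growth inhibition by unaided eye.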

Pichia kudriavzevii = assay: Antifungal activity against Candida krusei after 24 hrs by broth microdilution method; type: functional; in short: as §1
Citrobacter freundii = assay: Antibacterial activity against Citrobacter freundii after 18 to 22 hrs by broth microdilution method; type: functional; in short: as §2
AGS [1] = assay: Antiinflammatory activity in human AGS cells assessed as inhibition of IL-8 production at 0.5 ug/mL after 24 hrs; type: functional, cell-based
In short: (§3)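 AGS gastric adenocarcinoma cells were grown in F-12K with 10% FBS. They were seeded at 1 × 10⁵/mL for 24 h, preincubated 1 h with compound at 5 or 0.5 µg/mL, then exposed to H. pylori.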

[2] = system: Staphylococcus haemolyticus; assay: Antibacterial activity against Staphylococcus haemolyticus after 18 to 22 hrs by broth microdilution method; type: functional; in short: as §2
Klebsiella oxytoca = assay: Antibacterial activity against Klebsiella oxytoca after 18 to 22 hrs by broth microdilution method; type: functional; in short: as §2
Enterococcus faecalis = assay: Antibacterial activity against Streptococcus faecalis after 18 to 22 hrs by broth microdilution method; type: functional; in short: as §2
Escherichia coli = assay: Antibacterial activity against Escherichia coli after 18 to 22 hrs by broth microdilution method; type: functional; in short: as §2
Klebsiella pneumoniae = assay: Antibacterial activity against Klebsiella pneumoniae after 18 to 22 hrs by broth microdilution method; type: functional; in short: as §2
Proteus vulgaris = assay: Antibacterial activity against Proteus vulgaris after 18 to 22 hrs by broth microdilution method; type: functional; in short: as §2
[3] = Solubility of the compound in DMSO at 0.0039 to 128 ug/mL; type: physicochemical
[4] = system: Staphylococcus epidermidis; assay: Antibacterial activity against Staphylococcus epidermidis after 18 to 22 hrs by broth microdilution method; type: functional; in short: as §2
Candida albicans = assay: Antifungal activity against Candida albicans after 24 hrs by broth microdilution method; type: functional; in short: as §1
AGS [5] = assay: Antiinflammatory activity in human AGS cells assessed as inhibition of IL-8 production at 5 ug/mL after 24 hrs; type: functional, cell-based; in short: as §3
Klebsiella aerogenes = assay: Antibacterial activity against Enterobacter aerogenes after 18 to 22 hrs by broth microdilution method; type: functional; in short: as §2
Staphylococcus aureus = assay: Antibacterial activity against Staphylococcus aureus after 18 to 22 hrs by broth microdilution method; type: functional; in short: as §2
Enterobacter = assay: Antibacterial activity against Enterobacter after 18 to 22 hrs by broth microdilution method; type: functional; in short: as §2

| MIC ([Candida] sake) [µg/mL] | MIC (Staphylococcus hominis) [µg/mL] | MIC (Pichia kudriavzevii) [µg/mL] | MIC (Citrobacter freundii) [µg/mL] | MIC (Klebsiella oxytoca) [µg/mL] | MIC (Enterococcus faecalis) [µg/mL] | MIC (Escherichia coli) [µg/mL] | MIC (Klebsiella pneumoniae) [µg/mL] | MIC (Proteus vulgaris) [µg/mL] | solubility [3] | MIC [4] [µg/mL] | MIC (Candida albicans) [µg/mL] | MIC (Klebsiella aerogenes) [µg/mL] | MIC (Staphylococcus aureus) [µg/mL] | MIC (Enterobacter) [µg/mL] | Compound | inhibition (AGS [1]) | MIC [2] [µg/mL] | inhibition (AGS [5]) |
| --- | --- | --- | --- | --- | --- | --- | --- | --- | --- | --- | --- | --- | --- | --- | --- | --- | --- | --- |
| > 128 | > 128 | > 128 | > 128 | > 128 | > 128 | > 128 | > 128 | > 128 | Insoluble | > 128 | > 128 | > 128 | > 128 | > 128 | CCOC(=O)c1ccc(NC(=O)c2cc3ccc(OC)cc3oc2=O)cc1 | inactive | > 128 | inactive |
| > 128 | > 128 | > 128 | > 128 | > 128 | > 128 | > 128 | > 128 | > 128 | Insoluble | > 128 | > 128 | > 128 | > 128 | > 128 | Cc1ccc2oc(=O)c(C(=O)Nc3ccc(C(=O)O)cc3)cc2c1 | inactive | > 128 | inactive |
| > 128 | > 128 | > 128 | > 128 | > 128 | > 128 | > 128 | > 128 | > 128 | Insoluble | > 128 | > 128 | > 128 | > 128 | > 128 | CCOC(=O)c1ccc(NC(=O)c2cc3cc([N+](=O)[O-])ccc3oc2=O)cc1 | inactive | > 128 | inactive |
